Assay results from ChEMBL document CHEMBL3784943, “Structure based medicinal chemistry-driven strategy to design substituted dihydropyrimidines as potential antileishmanial agents” (Eur J Med Chem, 2016).
Values after ≈ are worked out from the molar mass of the structure shown.

Tests used:
[1] = system: Leishmania major; assay: Antileishmanial activity against Leishmania major promastigotes after 72 hrs by Neubauer chamber counting; type: functional, organism-based
[2] = system: Leishmania donovani; assay: Antileishmanial activity against Leishmania donovani promastigotes after 72 hrs by Neubauer chamber counting; type: functional, organism-based
In short: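 Clinical isolate promastigotes grown at 24 °C in medium 199 with 10% fetal bovine serum, HEPES, sodium bicarbonate, penicillin and streptomycin. Cultures harvested after 6–7 days, washed three times in PBS, resuspended at 2 × 10^6 cells/mL and exposed to serial compound dilutions for 72 h at 24 °C with shaking. Amphotericin B positive control, DMSO negative control. Run in triplicate; IC50 from live-cell counts.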

[3] = Leishmania donovani, 72 h, read-out: IC50

| SMILES | IC50 [1] [µg/mL] | IC50 [2] | IC50 [2, 3] [µg/mL] |
| --- | --- | --- | --- |
| CC1=C(C(=O)/C=C/c2cccc([N+](=O)[O-])c2)C(c2ccccc2)NC(=O)N1C (configuration not stated) | 0.73 (≈ 1.93 µM) | Not Active | – |
| CC(=O)C1=C(C)NC(=S)NC1c1ccccc1 (configuration not stated) | 0.78 (≈ 3.17 µM) | – | – |
| CCOC(=O)C1=C(C)NC(=O)NC1c1ccccc1 (configuration not stated) | 0.99 (≈ 3.8 µM) | – | – |
| CC(=O)C1=C(CNc2ccc(C3=NNC(c4ccc(O)cc4)C3)cc2)N(C)C(=O)NC1c1ccccc1 (configuration not stated) | 0.47 (≈ 0.948 µM) | – | 1.5 (≈ 3.03 µM) |
| CC(=O)C1=C(CNc2ccc(C(=O)/C=C/c3ccc(N(C)C)cc3)cc2)N(C)C(=O)NC1c1ccccc1 (configuration not stated) | 0.71 (≈ 1.4 µM) | Not Active | – |
| CC1=C(C(=O)Nc2ccc(C(=O)/C=C/c3ccc(O)cc3)cc2)C(c2ccc(C)cc2)NC(=S)N1 (configuration not stated) | 0.53 (≈ 1.1 µM) | Not Active | – |
| CC(=O)C1=C(CNc2ccc(C(=O)/C=C/c3ccc(Cl)cc3)cc2)N(C)C(=O)NC1c1ccccc1 (configuration not stated) | 0.53 (≈ 1.06 µM) | – | 4.4 (≈ 8.8 µM) |
| COCC1=C(C(=O)OC)C(c2cccc([N+](=O)[O-])c2)NC(=O)N1 (configuration not stated) | 0.95 (≈ 2.96 µM) | – | – |
| CC(=O)C1=C(C)NC(=O)NC1c1cccc(C)c1 (configuration not stated) | 0.89 (≈ 3.64 µM) | – | – |
| CC(=O)C1=C(C)N(C)C(=O)NC1c1ccccc1 (configuration not stated) | 0.63 (≈ 2.58 µM) | – | – |
| CC(=O)C1=C(C)NC(=O)NC1c1ccccc1 (configuration not stated) | 0.61 (≈ 2.65 µM) | – | – |
| CC(=O)C1=C(CNc2ccc(C(=O)/C=C/c3ccccc3)cc2)N(C)C(=O)NC1c1ccccc1 (configuration not stated) | 0.54 (≈ 1.16 µM) | – | > 100 |
| CCOC(=O)C1=C(C)NC(=S)NC1c1cccc(O)c1 (configuration not stated) [MONASTROL] | 0.65 (≈ 2.22 µM) | – | – |
| CC1=C(C(=O)Nc2ccc(C(=O)/C=C/c3cccc([N+](=O)[O-])c3)cc2)C(c2ccc(C)cc2)NC(=S)N1 (configuration not stated) | 0.65 (≈ 1.27 µM) | Not Active | – |
| CC1=C(C(=O)Nc2ccc(C(=O)/C=C/c3cccc([N+](=O)[O-])c3)cc2)C(c2cccc(O)c2)NC(=S)N1 (configuration not stated) | 0.58 (≈ 1.13 µM) | Not Active | – |
| COc1cc(C2NC(=O)NC(C)=C2C(C)=O)ccc1O (configuration not stated) | 0.71 (≈ 2.57 µM) | – | – |

Now from value to molecule:

| IC50 [1] [µg/mL] | IC50 [2] | IC50 [2, 3] [µg/mL] | SMILES |
| --- | --- | --- | --- |
| 0.67 (≈ 2.43 µM) | – | – | CC(=O)C1=C(C)NC(=O)NC1c1cccc([N+](=O)[O-])c1 (configuration not stated) |
| 0.51 (≈ 1.06 µM) | – | 7.5 (≈ 15.6 µM) | CC(=O)C1=C(CNc2ccc(C(=O)/C=C/c3ccc(O)cc3)cc2)N(C)C(=O)NC1c1ccccc1 (configuration not stated) |
| 0.67 (≈ 1.31 µM) | – | > 100 | CC(=O)C1=C(CNc2ccc(C(=O)/C=C/c3cccc([N+](=O)[O-])c3)cc2)N(C)C(=O)NC1c1ccccc1 (configuration not stated) |
| 0.63 (≈ 2.17 µM) | – | – | CCOC(=O)C1=C(C)NC(=S)NC1c1ccc(C)cc1 (configuration not stated) |
| 0.59 (≈ 1.69 µM) | Not Active | – | CC1=C(C(=O)/C=C/c2ccc(O)cc2)C(c2ccccc2)NC(=O)N1C (configuration not stated) |
| 0.69 (≈ 2.65 µM) | – | – | COc1ccc(C2NC(=O)NC(C)=C2C(C)=O)cc1 (configuration not stated) |
| 0.51 (≈ 1.05 µM) | – | 5.58 (≈ 11.5 µM) | CC1=C(C(=O)Nc2ccc(C(=O)/C=C/c3ccc(O)cc3)cc2)C(c2cccc(O)c2)NC(=S)N1 (configuration not stated) |
| 0.63 (≈ 1.72 µM) | Not Active | – | CC1=C(C(=O)/C=C/c2ccc(Cl)cc2)C(c2ccccc2)NC(=O)N1C (configuration not stated) |
